TRPC4 inh: inhibitors of mouse TRPC4 channel, primary screen, Fluo4 calcium, HEK293 TRPC4beta/mu-opioid cells; AID 2247, 2010; DAMGO-evoked Fluo4 calcium flux; active compounds read low; B-score at 10 µM; Short transient receptor potential channel 4 (Mus musculus), Q9QUQ5; 0.39% of 300,000 active;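 active = B-score over 3 SD under the library average, no early fluorescence shift, positive overall ratio signal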
Target sequence (Q9QUQ5 whole entry, looked up): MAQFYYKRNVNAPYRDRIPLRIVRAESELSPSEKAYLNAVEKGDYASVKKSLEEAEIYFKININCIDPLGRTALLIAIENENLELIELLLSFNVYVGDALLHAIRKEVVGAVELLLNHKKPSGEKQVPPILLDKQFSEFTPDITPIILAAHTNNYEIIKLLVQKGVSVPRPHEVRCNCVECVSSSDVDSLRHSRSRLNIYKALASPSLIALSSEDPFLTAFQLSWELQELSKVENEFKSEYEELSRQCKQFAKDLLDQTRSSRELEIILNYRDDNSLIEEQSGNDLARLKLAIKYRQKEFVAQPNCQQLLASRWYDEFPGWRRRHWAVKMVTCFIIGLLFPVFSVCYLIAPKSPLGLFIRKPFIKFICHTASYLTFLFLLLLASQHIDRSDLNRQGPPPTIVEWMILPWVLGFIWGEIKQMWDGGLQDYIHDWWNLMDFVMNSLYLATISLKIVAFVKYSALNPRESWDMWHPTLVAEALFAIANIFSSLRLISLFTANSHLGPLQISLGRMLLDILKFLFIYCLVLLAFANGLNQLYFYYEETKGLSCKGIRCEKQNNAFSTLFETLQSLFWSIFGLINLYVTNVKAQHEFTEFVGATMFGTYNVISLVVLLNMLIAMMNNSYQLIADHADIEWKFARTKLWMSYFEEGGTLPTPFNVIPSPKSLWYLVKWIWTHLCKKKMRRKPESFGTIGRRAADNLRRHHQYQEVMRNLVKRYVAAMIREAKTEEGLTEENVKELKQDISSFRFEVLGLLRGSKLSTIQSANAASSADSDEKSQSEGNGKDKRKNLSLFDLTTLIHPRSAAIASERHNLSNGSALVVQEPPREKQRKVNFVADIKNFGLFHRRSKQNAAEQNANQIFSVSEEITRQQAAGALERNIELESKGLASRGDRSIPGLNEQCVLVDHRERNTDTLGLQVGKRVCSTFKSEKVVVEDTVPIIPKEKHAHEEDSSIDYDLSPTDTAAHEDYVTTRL
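test system = HEK293 cells with stable TRPC4beta plus mu-opioid receptor expression | detection = Fluo4 Ca2+ flux fluorescence | read-out = integrated fluorescence ratio relative to baseline, converted to per-well B score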
TRPC6 inh: mouse TRPC6 channel inhibitors, primary screen, cell-based, HEK293, membrane potential dye; ACh-evoked depolarization; active compounds read low; B-score at 10 µM; 1.1% of 310,000 active; AID 2553, 2010;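 active = B-score under library mean minus 3 SD, initial fluorescence not abnormally high, positive integrated signal ratio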;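 also: B-score derived from integrated fluorescence ratio over the kinetic read; more negative B-score means stronger inhibition of depolarization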
TRPC4 potent: positive allosteric modulators of TRPC4, primary screen, cell-based, mouse TRPC4beta, HEK293 mu-opioid, Fluo-4 calcium. Short transient receptor potential channel 4 (Mus musculus), Q9QUQ5. DAMGO EC20, Fluo-4 Ca2+ flux; active compounds read high. B-score at 10 µM. 0.42% of 310,000 active;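 active = B-score of calcium response area above 5 SD of library B-scores, with initial fluorescence ratio within 5 SD of library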
TRPC4 act: activators of mouse TRPC4 channel, primary screen, Fluo4 calcium, HEK293 TRPC4beta/mu-opioid cells; Fluo4 calcium fluorescence; active compounds read high; B-score at 10 µM; 0.49% of 310,000 active; AID 2237, 2010;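 active = B-score above 5 SD of library B-scores, and initial fluorescence ratio not above library mean plus 5 SD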;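 also: positive B-score marks a calcium rise read as TRPC4 activation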
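Assay system: HEK293 cells stably co-expressing mouse TRPC4beta and mu-opioid receptor / Timing: Fluo4 dye loading 45 min at room temperature, 110 s recording / Signal: Fluo4 calcium-sensitive dye fluorescence, kinetic, 1 Hz baseline / Read-out: integrated baseline-normalised fluorescence ratio, converted to per-well B score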
TRPC6 act: mouse TRPC6 channel activators, primary screen, cell-based, HEK293, membrane potential dye | Short transient receptor potential channel 6 (Mus musculus), Q61143 | HEK293-TRPC6 membrane potential dye fluorescence; active compounds read high | B-score at 10 µM | 0.13% of 310,000 active;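 active = B-score of the integrated fluorescence ratio above library mean plus 3 SD, and starting fluorescence ratio within library mean plus 5 SD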;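 also: higher score means more depolarization so channel activation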
TRPC4 spec 2: second check of whether TRPC6 inhibitors also affect mouse TRPC4; 42% of 920 active; inhibition, % at 10 µM; shares compounds with TRPC6 inh; HEK293 TRPC4/MOR, membrane potential dye fluorescence; channel activated by saturating DAMGO dose;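 active = compounds whose fluorescence signal differed from control wells by over 3 SD, either direction, in both duplicate plates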
TRPC4 spec: mouse TRPC4 modulation by TRPC6 hits, confirmation, selectivity assay for TRPC6 inhibitor project, cell-based, HEK293 TRPC4/mu-opioid, membrane potential dye. shares compounds with TRPC6 inh. membrane potential fluorescence. activity change, negative = inhibition, % at 10 µM. 61% of 920 active;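 active = rise or fall in signal beyond 3 SD of buffer-only wells in both replicate plates, either sign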;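 also: integrated kinetic ratio of fluorescence range over baseline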
HEK293 MPD ctr 2-1: nonspecific membrane potential effects, parental HEK293, confirmation, counter-screen for TRPC6 inhibitor project, cell-based, second counter screen | shares compounds with TRPC6 inh | parental HEK293 membrane potential dye fluorescence; maximal acetylcholine challenge after compound addition | signal change vs control, % at 10 µM | 31% of 920 active | AID 2779, 2010;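 active = membrane potential signal moving either way by over 3 SD of the maximum-effect control, in both duplicate plates, meaning non-specific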
HEK293 MPD ctr-1: membrane potential modulation in parental HEK293, confirmation, counter-screen for TRPC6 inhibitor project, cell-based; 60% of 920 active; shares compounds with TRPC6 inh; membrane potential signal change, % at 10 µM; parental HEK293 membrane potential dye fluorescence; AID 2780, 2010;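 active = membrane potential signal shifting up or down by more than 3 SD of buffer-only wells, on both duplicate plates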
HEK293 MPD ctr-2: parental HEK293 membrane potential modulation, confirmation, counter-screen for TRPC6 modulator project, cell-based; shares compounds with TRPC6 inh; membrane potential dye fluorescence; membrane potential signal change, % at 10 µM; 51% of 2,400 active;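 active = membrane potential signal moves up or down beyond 5 SD from buffer-only wells, on both duplicate plates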
HEK293 MPD ctr 2-2: parental HEK293 nonspecific activity of TRPC6 modulators, second screen; shares compounds with TRPC6 inh; membrane potential dye fluorescence; after compound, maximal acetylcholine stimulation; inhibition, % at 10 µM; 14% of 2,400 active; AID 488926;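 active = membrane potential signal drops by more than 5 SD from the mean control signal, in both duplicate plates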
TRPC4/MOR mod: TRPC4 modulation by TRPC6 hit compounds, confirmation, selectivity assay for TRPC6 modulator project, cell-based, HEK293 TRPC4/mu-opioid, membrane potential dye, mouse. shares compounds with TRPC6 inh. membrane potential fluorescence. percent change from control (negative = decrease, positive = increase), % at 10 µM. 69% of 2,400 active. AID 488927, 2010;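 active = membrane potential signal moved up or down beyond 5 SD of buffer control wells, in both duplicate plates, actives on both sides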
TRPC4/MOR inh 2: mouse TRPC4 off-target activity of TRPC6 modulators, second screen. HEK293 TRPC4/mu-opioid, membrane potential dye fluorescence; stimulated with maximal-effect DAMGO. inhibition, % at 10 µM. AID 488928. 55% of 2,400 active. shares compounds with TRPC6 inh;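 active = drop in membrane potential signal beyond 5 SD of the control wells in both duplicate plates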;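 also: TRPC4 counter screen for TRPC6 hits run under conditions tuned for TRPC6 not TRPC4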
TRPC6 block conf: mouse TRPC6 channel inhibitors, confirmation, HEK293 cells, membrane potential dye, duplicate. 43% of 3,300 active. shares compounds with TRPC6 inh. ACh-evoked depolarization. AID 488960, 2010. inhibition, % at 10 µM;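 active = fluorescence ratio falls more than 5 SD below the full-stimulation control mean, in both duplicate runs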;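 also: integrated fluorescence ratio of peak minus minimum over baseline after agonist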
TRPC6 act conf: mouse TRPC6 channel activators, confirmation, HEK293 cells, membrane potential dye, duplicate | 11% of 2,800 active | HEK293-TRPC6 membrane potential dye fluorescence, FDSS | shares compounds with TRPC6 inh | activation, % at 10 µM | AID 488961, 2010;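 active = ratio signal rise beyond 5 SD above unstimulated control wells' mean, seen in both duplicate runs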
A number is an active result; i = inactive; nt = no result shown; + = active, no number. Only some compounds are listed: those with a hit (about 2.3% of all), similar ones and a draw of the others.

SMILES	TRPC4 inh	TRPC6 inh	TRPC4 potent	TRPC4 act	TRPC6 act	HEK293 MPD ctr-2	HEK293 MPD ctr 2-2	TRPC4/MOR mod	TRPC4/MOR inh 2	TRPC6 block conf	TRPC6 act conf	others
Cc1cc(C)c2cc3c(ccn3C3OC[C@H](O)[C@H](O)[C@H]3O)cc2n1 (stereo partly drawn)	i	-7.08	i	i	i	i	i	-67.5%	34.0%	i	i
Cn1c(=O)n(Cc2ccc(F)cc2)c(=O)c2c1nc1n2CCCN1Cc1ccccc1	i	-5.1	i	i	i	i	i	i	i	i	i
Cc1cc(Cl)ccc1OCC(=O)NCCC(=O)O	i	-6.6	i	i	i	nt	nt	nt	nt	i	i	TRPC4 spec 2=i;TRPC4 spec=i;HEK293 MPD ctr 2-1=i;HEK293 MPD ctr-1=i
CN(C)CCCN1C(=O)c2cccc3c(Br)ccc(c23)C1=O	i	-9.6	i	i	i	i	87%	-32%	80%	80%	i
CC(=O)CC(=O)NC(=NC1CCCCC1)Nc1nc(C)cc(C)n1	i	i	i	i	i	nt	nt	nt	nt	nt	nt
COc1ccc(NC(=O)CCC(=O)c2ccc(C(C)C)cc2)cc1	i	i	i	i	i	nt	nt	nt	nt	nt	nt
Cc1cc(NC(=O)CSc2ccccn2)cc(NC(=O)CSc2ccccn2)c1	i	i	i	i	i	nt	nt	nt	nt	nt	nt
Cc1ccc2nc3c(c(C(=O)O)c2c1)CCC3	i	i	i	i	i	nt	nt	nt	nt	nt	nt
CCOC(=O)c1cnc2c(C)c(C)ccc2c1NCCN1CCOCC1	i	-5.8	i	i	i	86%	77%	28%	33%	i	i

Screening data as filed in PubChem.
